TRPC4 potent: allosteric potentiators of mouse TRPC4 channel; Q9QUQ5; HEK293 TRPC4beta/mu-opioid, DAMGO EC20, Fluo-4 Ca2+ flux; hits give high values; B-score at 10 µM; 310,000 compounds, 0.42% hits;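 active = B-score of calcium response area above 5 SD of library B-scores, with initial fluorescence ratio within 5 SD of library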
TRPC4 agonist: TRPC4 (mouse) channel activation | Q9QUQ5 | HEK293 TRPC4beta/mu-opioid, Fluo4 calcium fluorescence; hits give high values | B-score at 10 µM | 310,000 compounds, 0.49% hits | AID 2237;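 active = B-score above 5 SD of library B-scores, and initial fluorescence ratio not above library mean plus 5 SD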;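 also: positive B-score marks a calcium rise read as TRPC4 activation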
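Incubation: 45 min room-temperature Fluo4 loading, 110 s read / System: HEK293 cells stably co-expressing mouse TRPC4beta and mu-opioid receptor / Signal: Fluo4 fluorescence, kinetic / Control set: buffer (low) and maximal DAMGO (high) / Measure: integrated baseline-normalised fluorescence ratio, converted to per-well B score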
TRPC6 act: activators of mouse TRPC6 channel. 310,000 compounds, 0.13% hits. HEK293-TRPC6 membrane potential dye fluorescence; hits give high values. B-score at 10 µM;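 active = B-score of the integrated fluorescence ratio above library mean plus 3 SD, and starting fluorescence ratio within library mean plus 5 SD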;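 also: higher score means more depolarization so channel activation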
TRPC4 inh: blocks the mouse TRPC4 cation channel. Q9QUQ5. HEK293 TRPC4beta/mu-opioid, DAMGO-evoked Fluo4 calcium flux; hits give low values. B-score at 10 µM. 300,000 compounds, 0.39% hits. AID 2247;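 active = B-score over 3 SD under the library average, no early fluorescence shift, positive overall ratio signal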
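Test system – stable TRPC4beta/mu-opioid receptor HEK293 cells · Probe or stimulus – DAMGO, a submaximal dose followed by a maximal one · Dosing – one concentration per compound · Signal – Fluo4 calcium fluorescence by kinetic imaging, 5 s 1 Hz baseline · Evaluation – per-well B score of integrated baseline-normalized Fluo4 ratio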
TRPC6 inhibitor: blocks the mouse TRPC6 cation channel; HEK293-TRPC6, membrane potential dye, ACh-evoked depolarization; hits give low values; 310,000 compounds, 1.1% hits; Q61143; B-score at 10 µM;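 active = B-score under library mean minus 3 SD, initial fluorescence not abnormally high, positive integrated signal ratio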;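 also: B-score derived from integrated fluorescence ratio over the kinetic read; more negative B-score means stronger inhibition of depolarization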
Kir21 inh: inhibitors of mouse Kir2.1 inward-rectifier potassium channel. 310,000 compounds, 0.85% hits. HEK293-Kir2.1, FluxOR thallium flux fluorescence; hits give low values. B-score at 10 µM. P35561;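 active = fluorescence ratio B-score at or below minus 3 SD of library scores, with starting-brightness B-score within 2 SD, cut at about -4.2 in these data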;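 also: channel flux triggered by added potassium and thallium sulfate stimulus; B-score of peak minus minimum fluorescence over baseline after thallium stimulus; more negative B-score means stronger Kir2.1 block with less thallium influx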
Target sequence (P35561 whole entry, looked up): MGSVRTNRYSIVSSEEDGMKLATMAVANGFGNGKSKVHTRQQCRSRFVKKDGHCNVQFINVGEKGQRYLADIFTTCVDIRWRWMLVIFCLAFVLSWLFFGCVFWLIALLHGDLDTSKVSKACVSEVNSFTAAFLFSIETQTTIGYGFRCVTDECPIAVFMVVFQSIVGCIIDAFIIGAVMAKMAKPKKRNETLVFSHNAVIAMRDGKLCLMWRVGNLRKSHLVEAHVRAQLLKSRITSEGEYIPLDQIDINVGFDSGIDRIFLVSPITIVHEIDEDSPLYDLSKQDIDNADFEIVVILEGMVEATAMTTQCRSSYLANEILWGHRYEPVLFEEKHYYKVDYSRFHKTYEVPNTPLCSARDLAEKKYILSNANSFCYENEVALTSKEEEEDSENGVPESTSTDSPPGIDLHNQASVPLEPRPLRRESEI
Large screens that a line does not name were inactive. The list is not random: actives were taken first. Their share in the collection is about 3%.

Cc1ccc2nc3c(c(C(=O)OCC(=O)NC4CCS(=O)(=O)C4)c2c1)CCCC3 (stereo unspecified)	none
CC1CCC(C(C)C)C(OC(=O)COC(=O)c2ccc(=O)[nH]c2)C1 (stereo unspecified)	none
O=C(O)/C=C/C(=O)Nc1cc(F)ccc1F	none
CCN(c1cccc(C)c1)S(=O)(=O)c1cc2c3c(c1)CCC(=O)N3CCC2	Kir21 inh -5.8
CC1(c2ccc(OC(F)F)cc2)NC(=O)N(CC(=O)Nc2ccc(F)cc2)C1=O (stereo unspecified)	none
CS(=O)(=O)c1ccccc1C(=O)Nc1cccc(-c2nc3ccccc3o2)c1	none
Oc1ccccc1N1CCN(CC(O)COCc2ccccc2Cl)CC1 (stereo unspecified)	none
O=C(NCCN1CCOCC1)c1ccc2c(c1)N(Cc1ccc(F)cc1)C(=O)CS2	TRPC4 inh -7
CCOC(=O)CC1C(=O)NCCN1C1CCCC1 (stereo unspecified)	none
COc1ccc(-n2c(CCc3ccccc3)nnc2SCC(=O)NCc2ccccc2)cc1	Kir21 inh -4.9
NNc1nc(-c2ccccc2Cl)nc2sc3c(c12)CCCC3	TRPC4 potent 12
Fc1ccc(COc2ccc(Br)cc2CNCc2ccncc2)cc1	Kir21 inh -4.4
CC1(C)CC(NC(=O)c2ccc(Cl)c(S(=O)(=O)N(Cc3ccccc3)c3ccccc3)c2)CC(C)(C)N1	none
COc1cccc(CNCc2ccccn2)c1OC	TRPC4 agonist 63, TRPC4 inh -6
c1ccc(-c2ccccc2OCCCN2CCCC2)cc1	Kir21 inh -4.2
O=C(CCNC(=O)c1ccc(Cl)cc1)Nc1ccccc1N1CCCCC1	TRPC4 inh -5, Kir21 inh -4.6
O=C(O)c1ccccc1NC(=O)C1CCN(S(=O)(=O)c2cccc3nsnc23)CC1	none
CCOC(=O)C1CCCN(CCC(=O)Nc2cccc(C)c2)C1 (stereo unspecified)	TRPC4 agonist 54
COc1ccc(C(=O)NC(=S)NNC(=O)COc2ccccc2)cc1	none
Cc1cccc(N(CC(=O)NC(C)C)C(=O)CCC(=O)Nc2nccs2)c1	none
CC(C)(Oc1ccc(Br)cc1Cl)C(=O)Nc1ccon1	none
COc1cccc(CNC(=O)C2=Cc3cccc(OC)c3OC2)c1	none
O=C(CCCN1C(=O)/C(=C/c2ccc(F)cc2)SC1=S)NCCCn1ccnc1	Kir21 inh -4.7
CCNS(=O)(=O)c1ccc(NC(=O)Nc2ccc3c(c2)OCO3)cc1	TRPC4 agonist 61
C#CCNC(=O)C1=C[C@@H](c2ccccc2)C[C@@H](OCc2ccc(CO)cc2)O1	Kir21 inh -5.6
CCN(c1ccccc1)S(=O)(=O)c1ccc(Cl)c(NC(=O)CN2CCCCCC2)c1	TRPC6 act 18
OC(c1cc(-c2ccc(Cl)cc2)nc2ccccc12)C1CCCCN1 (stereo unspecified)	Kir21 inh -5.4
Cc1cc(N(CCO)CCO)ccc1C(c1ccc(N(CCO)CCO)cc1C)c1ccccc1Cl	TRPC4 potent 11
CCC(C)[C@H](Nc1nc(-c2ccccc2)nc2c1oc1ccccc12)C(=O)O (stereo partly specified)	TRPC4 inh -6
COc1ccc(CCNC(=O)Cn2cnc3c(cnn3C(C)(C)C)c2=O)cc1OC	TRPC4 potent 26
COc1ccccc1C(=O)N1CCCC1(C#N)c1ccccc1 (stereo unspecified)	none
CCc1ccc(CN(C)Cc2nc(-c3cccc(Cl)c3)no2)nc1	none
O=C(NCCCN1CCc2ccccc2C1)Nc1ccc(Cl)cc1	Kir21 inh -4.7 (no result: TRPC4 inh)
Cc1ccc(OCC(=O)NC(=S)Nc2ccccn2)c(Br)c1	none
CC(C)N(C(=O)CSc1nnc(-c2cc3ccccc3cc2O)n1Cc1ccco1)C(C)C	none
Cc1ccc(N2CC(C(=O)OCC(=O)c3ccc([N+](=O)[O-])cc3)CC2=O)cc1 (stereo unspecified)	none
C#CCNC(=O)C1=C[C@@H](C2CC2)C[C@@H](OCc2ccc(CO)cc2)O1	Kir21 inh -6.5
COc1ccc(-n2c(SCc3ccc([N+](=O)[O-])cc3)nnc2-c2ccc(C)cc2)cc1	none
CCN1CCN(c2ccc(S(=O)(=O)N3CCCCC3)cc2NC(=O)c2ccccc2)CC1	none
CCOc1ccccc1NC(=O)CSc1nc2c(c(=O)n1C)SC(C)C2 (stereo unspecified)	Kir21 inh -5.51
C=CCc1cc(C)ccc1OCCOCCC(C(=O)OCC)C(=O)OCC	Kir21 inh -8.63
COCCCNC(=S)N1CCCN(c2nc3c(C)c(C)ccc3cc2C#N)CC1	none
CC(Sc1nc2ccccc2s1)C(=O)NC1CCCc2ccccc21 (stereo unspecified)	Kir21 inh -5.8

Compound activity from PubChem.
